Drawing on ChEMBL document CHEMBL1629439, “High-throughput identification of antibacterials against methicillin-resistant Staphylococcus aureus (MRSA) and the transglycosylase” (Bioorg Med Chem, 2010), this text covers MIC for 8 molecules.

Converted amounts (≈) assume the structure as drawn.

In assay [1] the test system is Staphylococcus aureus. Kind of assay: Antimicrobial activity against methicillin-resistant Staphylococcus aureus ATCC 33592 after 18 to 24 hrs by alamar blue assay. Format: functional. The settings on record: Staphylococcus aureus, ATCC 33592; read-out: MIC. An outline of the steps: (§1)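 Broth microdilution per NCCLS standard, Mueller-Hinton broth, 8-point twofold dilutions; exponentially growing cells at 5 10^5 cells/ml with compound, 18–24 h at 37 C; 20% Alamar blue added, fluorescence read; MIC90 taken as lowest concentration preventing at least 90% growth.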
For orientation: Alamar Blue is a resazurin reagent that responds to reducing activity.

The test system of the next assay is Acinetobacter baumannii. The assay can be described thus: Antimicrobial activity against Acinetobacter baumannii ATCC 49139 after 18 to 24 hrs by alamar blue assay. It counts as functional. The settings on record: Acinetobacter baumannii, ATCC 49139; read-out: MIC. The method, boiled down: (§2)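 Broth microdilution per NCCLS in Mueller-Hinton broth, 8-point twofold dilutions, 384-well format. Exponential-phase cells at 5 × 10^5 cells/ml incubated with compound 18–24 h at 37 °C, then 20% Alamar blue added and fluorescence read. MIC90 taken as the lowest concentration preventing at least 90% bacterial growth.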

The next assay has as its system Escherichia coli. The assay can be described thus: Antimicrobial activity against Escherichia coli ATCC […] after 18 to 24 hrs by alamar blue assay. Conditions: Escherichia coli; read-out: MIC. Format: functional. The method, boiled down: as §2
A further assay relates to Pseudomonas aeruginosa. Kind of assay: Antimicrobial activity against Pseudomonas aeruginosa ATCC 25619 after 18 to 24 hrs by alamar blue assay. Format: functional. The settings on record: Pseudomonas aeruginosa, ATCC 25619; read-out: MIC. An outline of the steps: as §2
For assay [2], the system named is Stenotrophomonas maltophilia. The assay can be described thus: Antimicrobial activity against Stenotrophomonas maltophilia ATCC 13637 after 18 to 24 hrs by alamar blue assay. Format: functional. Conditions: Stenotrophomonas maltophilia, ATCC 13637; read-out: MIC. An outline of the steps:
as §2

The subject of assay [3] is Staphylococcus aureus. Kind of assay: Antimicrobial activity against methicillin-resistant Staphylococcus aureus isolate NTUH4722 after 18 to 24 hrs by alamar blue assay. Format: functional. An outline of the steps: as §1
In assay [4] the test system is Staphylococcus aureus. Kind of assay: Antimicrobial activity against Staphylococcus aureus ATCC 29213 after 18 to 24 hrs by alamar blue assay.
The subject of a further assay is Bacillus subtilis. The assay can be described thus: Antimicrobial activity against Bacillus subtilis ATCC 23857 after 18 to 24 hrs by alamar blue assay. Format: functional. An outline of the steps: as §2
For assay [5], the system named is Staphylococcus aureus. Kind of assay: Antimicrobial activity against oxacillin- and methicillin-resistant Staphylococcus aureus isolate Sa-OXA-R2 after 18 to 24 hrs by alamar blue assay. Format: functional. An outline of the steps: as §1
Assay [6] has as its system Mycolicibacterium smegmatis. The assay can be described thus: Antimicrobial activity against Mycobacterium smegmatis BCRC 11565 after 18 to 24 hrs by alamar blue assay. The settings on record: Mycolicibacterium smegmatis, BCRC 11565; read-out: MIC. It counts as functional. The method, boiled down:
as §2

A further assay concerns Serratia marcescens. The assay can be described thus: Antimicrobial activity against Serratia marcescens ATCC 14756 after 18 to 24 hrs by alamar blue assay. Format: functional. Conditions: Serratia marcescens, ATCC 14756; read-out: MIC. An outline of the steps: as §2

As usually defined, the MIC is the lowest concentration found to suppress growth. In the case of `O=C(Nc1cc(Cl)ccc1Cl)c1cc(Br)cc(Br)c1O`, the MIC in the assay with Staphylococcus aureus [1] amounted to 1 µg/mL (≈ 2.27 µM); with Acinetobacter baumannii, 16 µg/mL (≈ 36.4 µM); with Escherichia coli it was 8 µg/mL (≈ 18.2 µM); in the assay with Pseudomonas aeruginosa, 16 µg/mL (≈ 36.4 µM); in [2], 16 µg/mL (≈ 36.4 µM); against Staphylococcus aureus [3], 0.5 µg/mL (≈ 1.14 µM). For the same molecule, the MIC with Staphylococcus aureus [4] was 1 µg/mL (≈ 2.27 µM); against Bacillus subtilis, less than 0.03 µg/mL; with Staphylococcus aureus [5] it was 0.5 µg/mL (≈ 1.14 µM); in [6], 0.5 µg/mL (≈ 1.14 µM); with Serratia marcescens, 16 µg/mL (≈ 36.4 µM).

`O=C1c2cc([N+](=O)[O-])cc3cc([N+](=O)[O-])cc(c23)C(=O)N1c1cccc2ccccc12`: the MIC in the assay with Staphylococcus aureus [1] was 2.5 µg/mL (≈ 6.05 µM); in the assay on Acinetobacter baumannii it was more than 256 µg/mL; in the assay with Escherichia coli it was more than 256 µg/mL; with Pseudomonas aeruginosa, more than 256 µg/mL; in assay [2] it was more than 256 µg/mL; against Staphylococcus aureus [3] it was 0.125 µg/mL (≈ 0.302 µM). Also, the MIC against Staphylococcus aureus [4] was 1.25 µg/mL (≈ 3.02 µM); with Bacillus subtilis, 4 µg/mL (≈ 9.68 µM); in the assay with Staphylococcus aureus [5], 0.125 µg/mL (≈ 0.302 µM); in assay [6], 4 µg/mL (≈ 9.68 µM); in the assay with Serratia marcescens it was more than 256 µg/mL.

Turning to `CCCc1cc(O)nc(N2NC(C)=CC2NC(=O)c2ccccc2Cl)n1` (stereo not drawn), the MIC with Staphylococcus aureus [1] is 0.5 µg/mL (≈ 1.34 µM); with Acinetobacter baumannii it was more than 256 µg/mL; in the assay with Escherichia coli, more than 256 µg/mL; in the assay with Pseudomonas aeruginosa, more than 256 µg/mL; in [2], more than 256 µg/mL; in the assay on Staphylococcus aureus [3] it was 1 µg/mL (≈ 2.67 µM). Further, the MIC was 1 µg/mL (≈ 2.67 µM) against Staphylococcus aureus [4]; 0.25 µg/mL (≈ 0.669 µM) against Bacillus subtilis; 2 µg/mL (≈ 5.35 µM) against Staphylococcus aureus [5]; 0.25 µg/mL (≈ 0.669 µM) in assay [6]; more than 256 µg/mL in the assay on Serratia marcescens.

With `O=C(Nc1cc(Cl)ccc1Cl)c1cc(Cl)cc(Cl)c1O`, the MIC in the assay on Staphylococcus aureus [1] was determined as 0.5 µg/mL (≈ 1.42 µM); in the assay with Acinetobacter baumannii it was 16 µg/mL (≈ 45.6 µM); in the assay on Escherichia coli, 8 µg/mL (≈ 22.8 µM); in the assay with Pseudomonas aeruginosa, 16 µg/mL (≈ 45.6 µM); in [2] it was 16 µg/mL (≈ 45.6 µM); against Staphylococcus aureus [3], 0.5 µg/mL (≈ 1.42 µM). The MIC is 1 µg/mL (≈ 2.85 µM) against Staphylococcus aureus [4]; less than 0.03 µg/mL with Bacillus subtilis; 2 µg/mL (≈ 5.7 µM) in the assay on Staphylococcus aureus [5]; 0.5 µg/mL (≈ 1.42 µM) in assay [6]; 16 µg/mL (≈ 45.6 µM) with Serratia marcescens.

For `Cc1cccc(NS(=O)(=O)c2ccc3c(c2)NC(=O)C(C)S3)c1C` (stereo not drawn), the MIC with Staphylococcus aureus [1] was 64 µg/mL (≈ 177 µM); with Acinetobacter baumannii, more than 256 µg/mL; with Escherichia coli it was more than 256 µg/mL; in the assay on Pseudomonas aeruginosa it was more than 256 µg/mL; in assay [2] it was more than 256 µg/mL; in the assay on Staphylococcus aureus [3], 16 µg/mL (≈ 44.1 µM). Moreover, the MIC in the assay on Staphylococcus aureus [4] was 2 µg/mL (≈ 5.52 µM); with Bacillus subtilis, less than 0.03 µg/mL; in the assay with Staphylococcus aureus [5] it was 16 µg/mL (≈ 44.1 µM); in [6], more than 64 µg/mL; in the assay on Serratia marcescens, more than 256 µg/mL.

On to `O=C1c2cc([N+](=O)[O-])cc3cc([N+](=O)[O-])cc(c23)C(=O)N1Nc1ccc(Cl)cc1`, for which the MIC was 2.5 µg/mL (≈ 6.06 µM) in the assay with Staphylococcus aureus [1]; more than 256 µg/mL in the assay with Acinetobacter baumannii; more than 256 µg/mL in the assay on Escherichia coli; more than 256 µg/mL in the assay with Pseudomonas aeruginosa; more than 256 µg/mL in [2]; 2.5 µg/mL (≈ 6.06 µM) with Staphylococcus aureus [3]. Further, the MIC in the assay with Staphylococcus aureus [4] was 2.5 µg/mL (≈ 6.06 µM); with Bacillus subtilis it was 4 µg/mL (≈ 9.69 µM); with Staphylococcus aureus [5], 2.5 µg/mL (≈ 6.06 µM); in [6], 4 µg/mL (≈ 9.69 µM); in the assay with Serratia marcescens it was more than 256 µg/mL.

Consider `Cc1c(CC(=O)NCC(=O)O)c(=O)oc2c(C)c3occ(-c4ccc(Cl)cc4)c3cc12`, for which the MIC is 1.25 µg/mL (≈ 2.84 µM) with Staphylococcus aureus [1]; more than 256 µg/mL in the assay with Acinetobacter baumannii; more than 256 µg/mL in the assay with Escherichia coli; more than 256 µg/mL in the assay on Pseudomonas aeruginosa; more than 256 µg/mL in [2]; 1.25 µg/mL (≈ 2.84 µM) against Staphylococcus aureus [3]. The MIC in the assay on Staphylococcus aureus [4] is 1.25 µg/mL (≈ 2.84 µM); in the assay with Bacillus subtilis, more than 64 µg/mL; in the assay on Staphylococcus aureus [5] it was 1.25 µg/mL (≈ 2.84 µM); in [6], 1 µg/mL (≈ 2.27 µM); in the assay with Serratia marcescens, more than 256 µg/mL.

Consider `NC(=O)c1ccsc1NC(=O)c1ccc([N+](=O)[O-])o1`, for which the MIC was 0.25 µg/mL (≈ 0.889 µM) with Staphylococcus aureus [1]; 12 µg/mL (≈ 42.7 µM) in the assay on Acinetobacter baumannii; 256 µg/mL (≈ 910 µM) in the assay on Escherichia coli; 128 µg/mL (≈ 455 µM) in the assay with Pseudomonas aeruginosa; 32 µg/mL (≈ 114 µM) in assay [2]; 0.25 µg/mL (≈ 0.889 µM) in the assay on Staphylococcus aureus [3]. Moreover, the MIC against Staphylococcus aureus [4] stood at 2 µg/mL (≈ 7.11 µM); with Bacillus subtilis, 0.06 µg/mL (≈ 0.213 µM); in the assay on Staphylococcus aureus [5] it was 0.25 µg/mL (≈ 0.889 µM); in [6], 0.5 µg/mL (≈ 1.78 µM); in the assay with Serratia marcescens, 32 µg/mL (≈ 114 µM).
